The subject of this experiment is HeLa. Briefly: Antiproliferative activity against human HeLa cells assessed as inhibition of cell growth incubated for 24 hrs by MTT assay. The experiment is classed as functional, cell-based. The method in brief: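 Cells kept in DMEM with 10% FBS and 1% antibiotic-antimycotic at 37 °C and 5% CO2. Seeded at 8 × 10^3 cells per 100 μL and left 24 h, then exposed 24 h to 5, 10, 20, 50 or 100 μM. MTT at 0.5 mg/mL in HBSS was added for 2–4 h at 37 °C in the dark. Formazan was dissolved in DMSO, A570 was read, and IC50 was derived.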
(Tetrazolium assays rely on reduction of a dye to a coloured formazan, in cell work by metabolically active cells.)

In general, IC50 refers to the point on the concentration scale where inhibition reaches its midpoint.

Consider `C[C@@H](C[C@@H](O)[C@H](O)C(C)(C)O)[C@@H]1CC[C@]2(C)C3=CC[C@H]4C(C)(C)[C@H](O)CC[C@]4(C)[C@H]3CC[C@@]12C`, for which the IC50 is > 100 µM.

The values are drawn from ChEMBL document CHEMBL6083205, “A comprehensive apoptotic assessment of niloticin in cervical cancer cells: a tirucallane-type triterpenoid from Aphanamixis polystachya (Wall.) Parker” (RSC Med Chem, 2024).
